Reference: ChEMBL document CHEMBL3044834, “Novel protoporphyrinogen oxidase inhibitors: 3H-pyrazolo[3,4-d][1,2,3]triazin-4-one derivatives” (J Agric Food Chem, 2008)

Legend:
Assay type in all cases: functional
[1] = tested on: Amaranthus retroflexus; experiment: Herbicidal activity against Amaranthus retroflexus assessed as inhibition of fresh weed plant weight at 187.5 g/ha using pre-emergence treatment protocol
[2] = tested on: Echinochloa crus-galli; experiment: Herbicidal activity against Echinochloa crus-galli (barnyard grass) assessed as inhibition of fresh weed plant weight at 750 g/ha using pre-emergence treatment protocol
[3] = tested on: Amaranthus retroflexus; experiment: Herbicidal activity against Amaranthus retroflexus assessed as inhibition of fresh weed plant weight at 750 g/ha using pre-emergence treatment protocol
How it was run: (§1)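 Test compounds made up as emulsions by dissolving in 100 µL N,N-dimethylformamide, then adding a little Tween 20 and water. For post-emergence, weed seedlings at one leaf and one stem were sprayed at the same rates as the pre-emergence test. Fresh weight was recorded 15 days after treatment and expressed as percent inhibition versus controls. All treatments were run in triplicate.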

[4] = tested on: Echinochloa crus-galli; experiment: Herbicidal activity against Echinochloa crus-galli (barnyard grass) assessed as inhibition of fresh weed plant weight at 187.5 g/ha using pre-emergence treatment protocol; how it was run: as §1
[5] = tested on: Digitaria sanguinalis; experiment: Herbicidal activity against Digitaria sanguinalis (hairy crabgrass) assessed as inhibition of fresh weed plant weight at 375 g/ha using pre-emergence treatment protocol
[6] = tested on: Digitaria sanguinalis; experiment: Herbicidal activity against Digitaria sanguinalis (hairy crabgrass) assessed as inhibition of fresh weed plant weight at 93.75 g/ha using pre-emergence treatment protocol
[7] = tested on: Amaranthus retroflexus; experiment: Herbicidal activity against Amaranthus retroflexus assessed as inhibition of fresh weed plant weight at 93.75 g/ha using pre-emergence treatment protocol
[8] = tested on: Digitaria sanguinalis; experiment: Herbicidal activity against Digitaria sanguinalis (hairy crabgrass) assessed as inhibition of fresh weed plant weight at 750 g/ha using pre-emergence treatment protocol
[9] = tested on: Echinochloa crus-galli; experiment: Herbicidal activity against Echinochloa crus-galli (barnyard grass) assessed as inhibition of fresh weed plant weight at 1500 g/ha using pre-emergence treatment protocol
[10] = tested on: Digitaria sanguinalis; experiment: Herbicidal activity against Digitaria sanguinalis (hairy crabgrass) assessed as inhibition of fresh weed plant weight at 1500 g/ha using pre-emergence treatment protocol
[11] = tested on: Brassica rapa subsp. oleifera; experiment: Herbicidal activity against Brassica rapa subsp. oleifera assessed as inhibition of fresh weed plant weight at 375 g/ha using pre-emergence treatment protocol
[12] = tested on: Digitaria sanguinalis; experiment: Herbicidal activity against Digitaria sanguinalis (hairy crabgrass) assessed as inhibition of fresh weed plant weight at 1500 g/ha using post-emergence treatment protocol; how it was run: as §1
[13] = tested on: Brassica rapa subsp. oleifera; experiment: Herbicidal activity against Brassica rapa subsp. oleifera assessed as inhibition of fresh weed plant weight at 187.5 g/ha using pre-emergence treatment protocol
[14] = tested on: Echinochloa crus-galli; experiment: Herbicidal activity against Echinochloa crus-galli (barnyard grass) assessed as inhibition of fresh weed plant weight at 93.75 g/ha using pre-emergence treatment protocol
[15] = tested on: Brassica rapa subsp. oleifera; experiment: Herbicidal activity against Brassica rapa subsp. oleifera assessed as inhibition of fresh weed plant weight at 1500 g/ha using pre-emergence treatment protocol
[16] = tested on: Amaranthus retroflexus; experiment: Herbicidal activity against Amaranthus retroflexus assessed as inhibition of fresh weed plant weight at 1500 g/ha using post-emergence treatment protocol; how it was run: as §1
[17] = tested on: Amaranthus retroflexus; experiment: Herbicidal activity against Amaranthus retroflexus assessed as inhibition of fresh weed plant weight at 1500 g/ha using pre-emergence treatment protocol
[18] = tested on: Echinochloa crus-galli; experiment: Herbicidal activity against Echinochloa crus-galli (barnyard grass) assessed as inhibition of fresh weed plant weight at 1500 g/ha using post-emergence treatment protocol; how it was run: as §1
[19] = tested on: Brassica rapa subsp. oleifera; experiment: Herbicidal activity against Brassica rapa subsp. oleifera assessed as inhibition of fresh weed plant weight at 93.75 g/ha using pre-emergence treatment protocol
[20] = tested on: Brassica rapa subsp. oleifera; experiment: Herbicidal activity against Brassica rapa subsp. oleifera assessed as inhibition of fresh weed plant weight at 1500 g/ha using post-emergence treatment protocol; how it was run: as §1
[21] = tested on: Echinochloa crus-galli; experiment: Herbicidal activity against Echinochloa crus-galli (barnyard grass) assessed as inhibition of fresh weed plant weight at 375 g/ha using pre-emergence treatment protocol; how it was run: as §1
[22] = tested on: Digitaria sanguinalis; experiment: Herbicidal activity against Digitaria sanguinalis (hairy crabgrass) assessed as inhibition of fresh weed plant weight at 187.5 g/ha using pre-emergence treatment protocol
[23] = tested on: Brassica rapa subsp. oleifera; experiment: Herbicidal activity against Brassica rapa subsp. oleifera assessed as inhibition of fresh weed plant weight at 750 g/ha using pre-emergence treatment protocol
[24] = tested on: Amaranthus retroflexus; experiment: Herbicidal activity against Amaranthus retroflexus assessed as inhibition of fresh weed plant weight at 375 g/ha using pre-emergence treatment protocol
[25] = tested on: Amaranthus retroflexus; experiment: Herbicidal activity against Amaranthus retroflexus assessed as inhibition of fresh weed plant weight at 375 g/ha using post-emergence treatment protocol; how it was run: as §1
[26] = tested on: Digitaria sanguinalis; experiment: Herbicidal activity against Digitaria sanguinalis (hairy crabgrass) assessed as inhibition of fresh weed plant weight at 750 g/ha using post-emergence treatment protocol; how it was run: as §1
[27] = tested on: Digitaria sanguinalis; experiment: Herbicidal activity against Digitaria sanguinalis (hairy crabgrass) assessed as inhibition of fresh weed plant weight at 187.5 g/ha using post-emergence treatment protocol; how it was run: as §1
[28] = tested on: Echinochloa crus-galli; experiment: Herbicidal activity against Echinochloa crus-galli (barnyard grass) assessed as inhibition of fresh weed plant weight at 375 g/ha using post-emergence treatment protocol; how it was run: as §1
[29] = tested on: Digitaria sanguinalis; experiment: Herbicidal activity against Digitaria sanguinalis (hairy crabgrass) assessed as inhibition of fresh weed plant weight at 375 g/ha using post-emergence treatment protocol; how it was run: as §1
[30] = tested on: Brassica rapa subsp. oleifera; experiment: Herbicidal activity against Brassica rapa subsp. oleifera assessed as inhibition of fresh weed plant weight at 750 g/ha using post-emergence treatment protocol; how it was run: as §1
[31] = tested on: Amaranthus retroflexus; experiment: Herbicidal activity against Amaranthus retroflexus assessed as inhibition of fresh weed plant weight at 750 g/ha using post-emergence treatment protocol; how it was run: as §1
[32] = tested on: Brassica rapa subsp. oleifera; experiment: Herbicidal activity against Brassica rapa subsp. oleifera assessed as inhibition of fresh weed plant weight at 187.5 g/ha using post-emergence treatment protocol; how it was run: as §1
[33] = tested on: Amaranthus retroflexus; experiment: Herbicidal activity against Amaranthus retroflexus assessed as inhibition of fresh weed plant weight at 187.5 g/ha using post-emergence treatment protocol; how it was run: as §1
[34] = tested on: Echinochloa crus-galli; experiment: Herbicidal activity against Echinochloa crus-galli (barnyard grass) assessed as inhibition of fresh weed plant weight at 187.5 g/ha using post-emergence treatment protocol; how it was run: as §1
[35] = tested on: Echinochloa crus-galli; experiment: Herbicidal activity against Echinochloa crus-galli (barnyard grass) assessed as inhibition of fresh weed plant weight at 750 g/ha using post-emergence treatment protocol; how it was run: as §1
[36] = tested on: Brassica rapa subsp. oleifera; experiment: Herbicidal activity against Brassica rapa subsp. oleifera assessed as inhibition of fresh weed plant weight at 375 g/ha using post-emergence treatment protocol; how it was run: as §1

Structure (SMILES) | inhibition at 187.5 g/ha [1] [%] | inhibition at 750 g/ha [2] [%] | inhibition at 750 g/ha [3] [%] | inhibition at 187.5 g/ha [4] [%] | inhibition at 375 g/ha [5] [%] | inhibition at 750 g/ha [8] [%] | inhibition at 1500 g/ha [9] [%] | inhibition at 1500 g/ha [10] [%] | inhibition at 375 g/ha [11] [%] | inhibition at 1500 g/ha [12] [%] | inhibition at 187.5 g/ha [13] [%] | inhibition at 1500 g/ha [15] [%] | inhibition at 1500 g/ha [16] [%] | inhibition at 1500 g/ha [17] [%] | inhibition at 1500 g/ha [18] [%] | inhibition at 1500 g/ha [20] [%] | inhibition at 375 g/ha [21] [%] | inhibition at 187.5 g/ha [22] [%] | inhibition at 750 g/ha [23] [%] | inhibition at 375 g/ha [24] [%] | other results
CCCN1C(=O)COc2cc(F)c(-n3nnc4c(cnn4C)c3=O)cc21 | 89.5 | 91.2 | 95.3 | 28.4 | 65.4 | 87.8 | 94.8 | 94.1 | 57.1 | 47.5 | 38.5 | 100 | 54.1 | 100 | 46.9 | 20.5 | 69.6 | 14.2 | 79.9 | 93.2 | inhibition at 93.75 g/ha [6]: 3.9%; inhibition at 93.75 g/ha [7]: 83.8%; inhibition at 93.75 g/ha [14]: 0%; inhibition at 93.75 g/ha [19]: 32.2%
C#CCOc1cc(-n2nnc3c(cnn3CC=C)c2=O)c(F)cc1Cl | 21.3 | 0 | 41 | 0 | 13 | 17.4 | 0 | 37.4 | 0 | 41.3 | 0 | 7.4 | 88.6 | 87 | 38.3 | 18.5 | 0 | 6.5 | 0 | 27.9 | inhibition at 375 g/ha [25]: 12.2%; inhibition at 750 g/ha [26]: 19.4%; inhibition at 187.5 g/ha [27]: 0%; inhibition at 375 g/ha [28]: 11.2%; inhibition at 375 g/ha [29]: 0%; inhibition at 750 g/ha [30]: 7.4%; inhibition at 750 g/ha [31]: 41.5%; inhibition at 187.5 g/ha [32]: 0%; inhibition at 187.5 g/ha [33]: 7.3%; inhibition at 187.5 g/ha [34]: 7.3%; inhibition at 750 g/ha [35]: 17.1%; inhibition at 375 g/ha [36]: 3.4%
C=CCOc1cc(-n2nnc3c(cnn3CC=C)c2=O)c(F)cc1Cl | 1.6 | 16.9 | 34.4 | 6.5 | 0 | 4.3 | 30.1 | 10.5 | 11.9 | 23.1 | 9 | 30.5 | 100 | 60.1 | 32.3 | 10.3 | 10 | 0 | 16.4 | 27.9 | inhibition at 375 g/ha [25]: 85.4%; inhibition at 750 g/ha [26]: 11.1%; inhibition at 187.5 g/ha [27]: 0%; inhibition at 375 g/ha [28]: 18%; inhibition at 375 g/ha [29]: 0%; inhibition at 750 g/ha [30]: 2.9%; inhibition at 750 g/ha [31]: 100%; inhibition at 187.5 g/ha [32]: 0%; inhibition at 187.5 g/ha [33]: 12.2%; inhibition at 187.5 g/ha [34]: 2.4%; inhibition at 750 g/ha [35]: 22%; inhibition at 375 g/ha [36]: 0%
